Data reported in ChEMBL document CHEMBL2157894, “Antileishmanial bis-arylimidamides: DB766 analogs modified in the linker region and bis-arylimidamide structure-activity relationships” (Bioorg Med Chem Lett, 2012).

Columns and labels:
Leishmania donovani [1] = experiment: Antileishmanial activity against amastigote form of Leishmania donovani LV82 expressing beta-lactamase infected in CD1 mouse macrophages after 72 hrs by nitrocefin-based spectrophotometric analysis; assay type: functional, organism-based; conditions: LV82, 72 h
Outline: (§1)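 Intracellular amastigotes in macrophages; absorbance read-out with uninfected and infected control wells; IC50 from dose–response curves; mean ± SD of at least three determinations, each run in triplicate.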

Leishmania amazonensis = experiment: Antileishmanial activity against amastigote form of Leishmania amazonensis expressing beta-lactamase infected in CD1 mouse macrophages after 72 hrs by nitrocefin-based spectrophotometric analysis; assay type: functional, organism-based; outline: as §1
J774 = experiment: Cytotoxicity against mouse J774 cells; assay type: cell-based
Outline: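 J774 macrophages exposed to compounds; IC50 reported in nM as mean ± SD of at least three determinations.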

[2] = Selectivity index, ratio of IC50 for mouse J774 cells to IC50 for Leishmania donovani; assay type: toxicity, cell-based; conditions: J774 cells versus Leishmania donovani, read-out: Ratio IC50
Outline: (§2)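 SI calculated as IC50 against J774 macrophages divided by IC50 against intracellular Leishmania, each IC50 from mean of at least three determinations.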

Mus musculus [3] = experiment: Toxicity in BALB/c mouse assessed as adverse effects at 30 mg/kg/day, ip administered for 5 days; assay type: organism-based; parameters: route intraperitoneal; conditions: in vivo, 120 h
Leishmania donovani [4] = experiment: Antileishmanial activity against promastigote form of Leishmania donovani LV82 infected in BALB/c mouse assessed as reduction in liver parasitemia at 30 mg/kg/day, ip administered for 5 days starting 1 week post-infection measured after 2 weeks relative to untreated control; assay type: functional; parameters: scale not given: the % may be the effect or the level left; conditions: route intraperitoneal
Outline: (§3)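 Female BALB/c mice infected with L. donovani; treated daily for five days starting one week post infection, test agent ip in water, miltefosine orally at 10 mg/kg/day; liver parasitemia counted microscopically two weeks post infection; % reduction versus infected untreated controls; groups of four, mean ± SD; P<0.05 versus untreated.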

[5] = Selectivity index, ratio of IC50 for mouse J774 cells to IC50 for Leishmania amazonensis; assay type: toxicity, cell-based; conditions: J774 cells versus Leishmania amazonensis, read-out: Ratio IC50; outline: as §2
Mus musculus [6] = experiment: Toxicity in BALB/c mouse assessed as hyperactivity at 30 mg/kg/day, ip measured from day 2 to 3; assay type: organism-based; parameters: route intraperitoneal; conditions: in vivo
Mus musculus [7] = experiment: Toxicity in BALB/c mouse assessed as tremors at 30 mg/kg/day, ip measured from day 2 to 3; assay type: organism-based; parameters: route intraperitoneal; conditions: in vivo
Mus musculus [8] = experiment: Toxicity in BALB/c mouse assessed as mortality at 30 mg/kg, ip measured within 24 hrs; assay type: organism-based; parameters: dose 30 mg/kg, route intraperitoneal; conditions: in vivo
Mus musculus [9] = experiment: Gastrointestinal toxicity in BALB/c mouse assessed as black and swollen stomach at 30 mg/kg, ip measured within 24 hrs by necroscopic analysis; assay type: organism-based; parameters: dose 30 mg/kg, route intraperitoneal; conditions: in vivo
Mus musculus [10] = experiment: Gastrointestinal toxicity in BALB/c mouse assessed as black and swollen colon at 30 mg/kg, ip measured within 24 hrs by necroscopic analysis; assay type: organism-based; parameters: dose 30 mg/kg, route intraperitoneal; conditions: in vivo
Mus musculus [11] = experiment: Gastrointestinal toxicity in BALB/c mouse assessed as black and swollen intestine at 30 mg/kg, ip measured within 24 hrs by necroscopic analysis; assay type: organism-based; parameters: dose 30 mg/kg, route intraperitoneal; conditions: in vivo
Leishmania donovani [12] = experiment: Antileishmanial activity against promastigote form of Leishmania donovani LV82 infected in BALB/c mouse assessed as reduction in liver parasitemia at 10 mg/kg/day, po administered for 5 days relative to untreated control; assay type: functional; parameters: scale not given: the % may be the effect or the level left; outline: as §3

With `CC(C)Oc1cc(-c2ccc(-c3ccc(NC(=N)c4ccccn4)c(OC(C)C)c3)o2)ccc1NC(=N)c1ccccn1.CS(=O)(=O)O` the IC50 (Leishmania donovani [1]) was 0.026 µM, the IC50 (Leishmania amazonensis) was 0.29 µM and the IC50 (J774) was 10 µM. For the same compound, the selectivity ratio [2] was 385, the Activity (Mus musculus [3]) was “Non-toxic” and the Activity (Leishmania donovani [4]) was 32%.

Compound `COc1cc(NC(=N)c2ccccn2)ccc1-c1ccc(-c2ccc(NC(=N)c3ccccn3)cc2OC(C)C)o1.CS(=O)(=O)O` has an IC50 (Leishmania donovani [1]) of 0.007 µM, an IC50 (Leishmania amazonensis) of 0.11 µM and an IC50 (J774) of 14 µM. The selectivity ratio [2] was 2000, the selectivity ratio [5] was 127 and the Activity (Mus musculus [6]) was “Toxic”. The Activity (Mus musculus [7]) was “Toxic”.

Compound `CS(=O)(=O)O.Cc1cc(NC(=N)c2ccccn2)ccc1-c1ccc(-c2ccc(NC(=N)c3ccccn3)cc2OC(C)C)o1` has an IC50 (Leishmania donovani [1]) of 0.021 µM, an IC50 (Leishmania amazonensis) of 0.049 µM and an IC50 (J774) of 13 µM. The selectivity ratio [2] was 619, the selectivity ratio [5] was 265 and the Activity (Mus musculus [6]) was “Toxic”. For the same compound, the Activity (Mus musculus [7]) was “Toxic”.

`CC(C)Oc1cc(NC(=N)c2ccccn2)ccc1-c1ccc(-c2ccc(NC(=N)c3ccccn3)cc2F)o1.CS(=O)(=O)O` gave an IC50 (Leishmania donovani [1]) of 0.15 µM, an IC50 (Leishmania amazonensis) of 0.19 µM and an IC50 (J774) of 27 µM. For the same compound, the selectivity ratio [2] was 180, the selectivity ratio [5] was 142 and the Activity (Mus musculus [6]) was “Toxic”. The Activity (Mus musculus [7]) was “Toxic”.

`CC(C)Oc1cc(NC(=N)c2ccccn2)ccc1-c1ccc(-c2ccc(NC(=N)c3ccccn3)cc2)o1.CS(=O)(=O)O` showed an IC50 (Leishmania donovani [1]) of 0.0053 µM, an IC50 (Leishmania amazonensis) of 0.093 µM and an IC50 (J774) of 11 µM. The selectivity ratio [2] was 2080, the selectivity ratio [5] was 115 and the Activity (Mus musculus [8]) was “Toxic”. The Activity (Mus musculus [9]) was “Toxic”, the Activity (Mus musculus [10]) was “Toxic” and the Activity (Mus musculus [11]) was “Toxic”.

With `C[C@@H]1[C@H](O)[C@@H](C)/C=C/C=C/C=C/C=C/C=C/C=C/C=C/[C@H](O[C@@H]2O[C@H](C)[C@@H](O)[C@H](N)[C@@H]2O)C[C@@H]2O[C@](O)(C[C@@H](O)C[C@@H](O)[C@H](O)CC[C@@H](O)C[C@@H](O)CC(=O)O[C@H]1C)C[C@H](O)[C@H]2C(=O)O` [AMPHOTERICIN B] the IC50 (Leishmania donovani [1]) was 0.045 µM.

For `CCCCCCCCCCCCCCCCOP(=O)([O-])OCC[N+](C)(C)C` [MILTEFOSINE], the Activity (Leishmania donovani [12]) was 96%.

For `COc1cc([C@@H]2c3cc4c(cc3[C@H](O)[C@H]3COC(=O)[C@H]23)OCO4)cc(OC)c1OC` [PODOFILOX], the IC50 (J774) was 0.018 µM.
